Reference: the array DNA melting data of Ke et al. (doi:10.1101/2024.01.08.574731)

Columns and labels:
[1] = folding enthalpy; higher = less favourable; fluorescence melt of hairpins on a sequencing array, two-state fit; settings: sodium 0.088 M
Outline: (§1)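 Folding enthalpy and melting temperature were estimated with bootstrapped two-state fits and combined across four replicates by inverse-variance weighting, with fitted temperatures raised by 9.35 °C to match UV melts. The data were Cy3 fluorescence of library hairpins, with annealed Cy3 and quencher oligos, on a sequenced MiSeq flow cell in 50 mM Na-HEPES pH 8.0, 25 mM NaCl, imaged in 2.5 °C steps up to 60 °C and normalised to pre-quench Cy3 and control constructs.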

[2] = melting temperature; fluorescence melt of hairpins on a sequencing array, two-state fit, raised by 9.35 °C to match UV melts; settings: sodium 0.088 M
Outline: as §1

| Sequence | folding enthalpy [1] | Tm [2] |
| --- | --- | --- |
| GATCTAGGACTAGATC ((((((....)))))) | -39.7 kcal/mol | 47.4 °C |
| GATCTAGGGCTAGATC ((((((....)))))) | -32.9 kcal/mol | 43.5 °C |
| GATCTAGGGTTAGATC ((((((....)))))) | -28.4 kcal/mol | 37.4 °C |
| GATCTAGGTGTAGATC ((((((....)))))) | -31 kcal/mol | 42.9 °C |
| GATCTAGGTTAGATC ((((((...)))))) | -28.5 kcal/mol | 39.2 °C |
| GATCTAGTAATAGATC ((((((....)))))) | -35.8 kcal/mol | 47.9 °C |
| GATCTAGTAGTAGATC ((((((....)))))) | -29.1 kcal/mol | 43.4 °C |
| GATCTATACTAGATC ((((((...)))))) | -32.6 kcal/mol | 40.6 °C |
| GATCTATAGGTAGATC ((((((....)))))) | -32.8 kcal/mol | 42.2 °C |
| GATCTATAGTTAGATC ((((((....)))))) | -27.1 kcal/mol | 39.4 °C |
| GATCTATATATAGATC ((((((....)))))) | -46.8 kcal/mol | 46.4 °C |
| GATCTATATTAGATC ((((((...)))))) | -26.1 kcal/mol | 40.9 °C |
| GATCTATCCATAGATC ((((((....)))))) | -38.1 kcal/mol | 46.5 °C |
| GATCTATCCTAGATC ((((((...)))))) | -30.6 kcal/mol | 41.1 °C |
| GATCTATCTTAGATC ((((((...)))))) | -24.6 kcal/mol | 41.4 °C |
| GATCTATGAGTAGATC ((((((....)))))) | -40.3 kcal/mol | 45.5 °C |
| GATCTATGGATAGATC ((((((....)))))) | -29.5 kcal/mol | 43 °C |
| GATCTATGGCTAGATC ((((((....)))))) | -30.1 kcal/mol | 37.6 °C |
| GATCTATGGGTAGATC ((((((....)))))) | -33.2 kcal/mol | 45.6 °C |
| GATCTATTACTAGATC ((((((....)))))) | -32.4 kcal/mol | 39.2 °C |
| GATCTATTCTAGATC ((((((...)))))) | -27.6 kcal/mol | 41.3 °C |
| GATCTATTGCTAGATC ((((((....)))))) | -32.8 kcal/mol | 40.5 °C |
| GATCTCAAAGGAGATC ((((((....)))))) | -33.4 kcal/mol | 48.2 °C |
| GATCTCAAGTGAGATC ((((((....)))))) | -34.5 kcal/mol | 51.5 °C |

| Sequence | folding enthalpy [1] | Tm [2] |
| --- | --- | --- |
| GATCTCACAGAGATC ((((((...)))))) | -39.3 kcal/mol | 56.1 °C |
| GATCTCACGTGAGATC ((((((....)))))) | -54.2 kcal/mol | 55.1 °C |
| GATCTCAGCGAGATC ((((((...)))))) | -35.3 kcal/mol | 56.6 °C |
| GATCTCAGCTGAGATC ((((((....)))))) | -46.8 kcal/mol | 54.9 °C |
| GATCTCATCAGAGATC ((((((....)))))) | -35.2 kcal/mol | 55.6 °C |
| GATCTCATCCGAGATC ((((((....)))))) | -39.2 kcal/mol | 53.2 °C |
| GATCTCCAGGAGATC ((((((...)))))) | -37.3 kcal/mol | 52.3 °C |
| GATCTCCAGGGAGATC ((((((....)))))) | -36.5 kcal/mol | 55 °C |
| GATCTCCATTGAGATC ((((((....)))))) | -33.7 kcal/mol | 52.3 °C |
| GATCTCCCAGGAGATC ((((((....)))))) | -36.4 kcal/mol | 56.8 °C |
| GATCTCCCTAGAGATC ((((((....)))))) | -36.2 kcal/mol | 55.7 °C |
| GATCTCCGACGAGATC ((((((....)))))) | -38.1 kcal/mol | 50 °C |
| GATCTCCGATGAGATC ((((((....)))))) | -31.3 kcal/mol | 50.7 °C |
| GATCTCCGCCGAGATC ((((((....)))))) | -49.6 kcal/mol | 50.9 °C |
| GATCTCCGCGAGATC ((((((...)))))) | -44.8 kcal/mol | 55.4 °C |
| GATCTCCGGCGAGATC ((((((....)))))) | -27.1 kcal/mol | 50.7 °C |
| GATCTCCGGGGAGATC ((((((....)))))) | -43.9 kcal/mol | 55.7 °C |
| GATCTCCGTGAGATC ((((((...)))))) | -36.2 kcal/mol | 56.3 °C |
| GATCTCCGTGGAGATC ((((((....)))))) | -47.9 kcal/mol | 59.2 °C |
| GATCTCCTAGGAGATC ((((((....)))))) | -36 kcal/mol | 57.8 °C |
| GATCTCCTCGGAGATC ((((((....)))))) | -52.8 kcal/mol | 58 °C |
| GATCTCCTGAGAGATC ((((((....)))))) | -39 kcal/mol | 53.2 °C |
| GATCTCCTGGGAGATC ((((((....)))))) | -43.3 kcal/mol | 56.5 °C |
| GATCTCCTTTGAGATC ((((((....)))))) | -39.6 kcal/mol | 51.7 °C |

| Sequence | folding enthalpy [1] | Tm [2] |
| --- | --- | --- |
| GATCTCGACCGAGATC ((((((....)))))) | -51.9 kcal/mol | 56.1 °C |
| GATCTCGAGGAGATC ((((((...)))))) | -34.5 kcal/mol | 52.8 °C |
| GATCTCGATGAGATC ((((((...)))))) | -37.2 kcal/mol | 53 °C |
| GATCTCGATTGAGATC ((((((....)))))) | -39.4 kcal/mol | 51.7 °C |
| GATCTCGCAAGAGATC ((((((....)))))) | -37.5 kcal/mol | 67.3 °C |
| GATCTCGCGGAGATC ((((((...)))))) | -35.4 kcal/mol | 54.9 °C |
| GATCTCGCTAGAGATC ((((((....)))))) | -43.5 kcal/mol | 67.6 °C |
| GATCTCGCTGAGATC ((((((...)))))) | -43.6 kcal/mol | 53.8 °C |
| GATCTCGCTTGAGATC ((((((....)))))) | -36.8 kcal/mol | 54.4 °C |
| GATCTCGGAAACGAGACC (.(((((....))))).) | -16.5 kcal/mol | 40.7 °C |
| GATCTCGGAAGAGATC ((((((....)))))) | -37.4 kcal/mol | 63.6 °C |
| GATCTCGGGGAGATC ((((((...)))))) | -30.2 kcal/mol | 54.3 °C |
| GATCTCGGTAGAGATC ((((((....)))))) | -32.7 kcal/mol | 66.5 °C |
| GATCTCGTAGAGATC ((((((...)))))) | -37.2 kcal/mol | 67.9 °C |
| GATCTCGTCCGAGATC ((((((....)))))) | -38.4 kcal/mol | 60.5 °C |
| GATCTCGTCGGAGATC ((((((....)))))) | -43.5 kcal/mol | 54.5 °C |
| GATCTCGTGCGAGATC ((((((....)))))) | -54.9 kcal/mol | 56.3 °C |
| GATCTCGTTCGAGATC ((((((....)))))) | -41.4 kcal/mol | 60.9 °C |
| GATCTCTAAGAGATC ((((((...)))))) | -31.5 kcal/mol | 51.5 °C |
| GATCTCTACAGAGATC ((((((....)))))) | -45.2 kcal/mol | 55.8 °C |
| GATCTCTACGAGATC ((((((...)))))) | -40 kcal/mol | 55.1 °C |
| GATCTCTACGGAGATC ((((((....)))))) | -36 kcal/mol | 55.6 °C |
| GATCTCTCAGGAGATC ((((((....)))))) | -48 kcal/mol | 54.2 °C |
| GATCTCTCGAGAGATC ((((((....)))))) | -40.5 kcal/mol | 54.1 °C |
